Data on one molecule can be found in ChEMBL document CHEMBL4354866, “TREK Channel Family Activator with a Well-Defined Structure-Activation Relationship for Pain and Neurogenic Inflammation” (J Med Chem, 2020).

The subject of data set [1] is T1, Potassium channel subfamily K member 2 (Homo sapiens), O95069 [F160A].
T1 sequence (whole entry): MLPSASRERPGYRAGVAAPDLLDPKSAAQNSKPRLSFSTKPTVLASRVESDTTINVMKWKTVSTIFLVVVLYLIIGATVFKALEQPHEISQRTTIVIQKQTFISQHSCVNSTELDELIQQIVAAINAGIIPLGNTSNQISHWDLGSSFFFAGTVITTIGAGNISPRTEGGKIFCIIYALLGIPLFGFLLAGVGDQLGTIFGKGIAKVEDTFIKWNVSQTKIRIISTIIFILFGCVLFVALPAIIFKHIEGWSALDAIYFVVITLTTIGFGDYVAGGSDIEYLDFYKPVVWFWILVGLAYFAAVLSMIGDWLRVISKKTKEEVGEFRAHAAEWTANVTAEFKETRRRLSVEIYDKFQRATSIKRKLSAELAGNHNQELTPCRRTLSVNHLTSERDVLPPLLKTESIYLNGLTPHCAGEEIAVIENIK
Put plainly: Activation of recombinant human TREK1 F160A mutant expressed in HEK293T cells assessed as increase in K+ current amplitude by whole cell voltage clamp electrophysiological analysis. It counts as cell-based. In short, it runs like this:
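Transiently transfected HEK-293T cells, whole-cell voltage clamp. Held at -60 mV, 500-ms ramp -120 to +60 mV. Pipette (mM) 140 KCl, 5 EGTA, 10 HEPES, pH 7.4; external 145 NaCl, 4 KCl, pH 7.3. Compound diluted from 10 mM DMSO stock and applied extracellularly. Current increase over control fitted to concentration–response curves for EC50.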

In data set [2] the target is Potassium channel subfamily K member 9 (Homo sapiens) (UniProt Q9NPC2). Briefly: Activation of recombinant human TASK3 expressed in HEK293T cells assessed as increase in K+ current amplitude at 10 uM by whole cell voltage clamp electrophysiological analysis. It counts as cell-based. In short, it runs like this: (§1)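 HEK-293T cells transiently transfected with the human K2P channel. Whole-cell clamp at -60 mV, 500-ms ramp -120 to +60 mV. Pipette 140 KCl (pH 7.4), external 145 NaCl/4 KCl (pH 7.3). Compound 10 μM, diluted from 10 mM DMSO stock into external solution.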
Chain of Potassium channel subfamily K member 9 (Homo sapiens) (Q9NPC2 whole entry): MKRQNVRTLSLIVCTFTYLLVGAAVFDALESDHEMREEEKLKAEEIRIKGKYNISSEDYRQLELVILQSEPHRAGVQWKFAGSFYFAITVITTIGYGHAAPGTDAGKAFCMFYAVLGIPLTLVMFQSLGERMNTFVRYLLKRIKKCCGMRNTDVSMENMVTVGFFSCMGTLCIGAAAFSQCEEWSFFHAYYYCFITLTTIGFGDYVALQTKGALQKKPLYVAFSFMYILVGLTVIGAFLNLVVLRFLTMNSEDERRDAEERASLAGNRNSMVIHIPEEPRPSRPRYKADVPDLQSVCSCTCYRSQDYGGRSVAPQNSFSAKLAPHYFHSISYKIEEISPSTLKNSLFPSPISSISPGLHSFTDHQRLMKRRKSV

Data set [3] concerns the target Potassium channel subfamily K member 3 (Homo sapiens) (UniProt O14649). Put plainly: Activation of recombinant human TASK1 expressed in HEK293T cells assessed as increase in K+ current amplitude at 10 uM by whole cell voltage clamp electrophysiological analysis. Format: cell-based. In short, it runs like this:
as §1

Data set [4] concerns the target T2, Potassium channel subfamily K member 2 (Rattus norvegicus) (UniProt Q920B6).
T2 sequence (whole entry): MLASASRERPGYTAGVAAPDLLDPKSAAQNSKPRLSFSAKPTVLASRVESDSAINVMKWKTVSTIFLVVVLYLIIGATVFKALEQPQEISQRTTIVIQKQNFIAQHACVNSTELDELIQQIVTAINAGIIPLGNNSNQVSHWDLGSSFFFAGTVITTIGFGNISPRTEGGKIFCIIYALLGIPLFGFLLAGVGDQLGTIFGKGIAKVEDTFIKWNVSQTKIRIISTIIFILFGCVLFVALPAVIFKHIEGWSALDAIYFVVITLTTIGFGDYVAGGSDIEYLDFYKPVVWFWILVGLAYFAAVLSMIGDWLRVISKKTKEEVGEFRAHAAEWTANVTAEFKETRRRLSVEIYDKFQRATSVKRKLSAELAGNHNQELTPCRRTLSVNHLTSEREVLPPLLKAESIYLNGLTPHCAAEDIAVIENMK
Put plainly: Activation of TREK in depolarized Sprague-Dawley rat DRG neurons assessed as reversal potential of K+ current at 10 uM by whole cell voltage clamp electrophysiological analysis. In short, it runs like this:
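Rat DRG neurons, whole-cell voltage clamp in 3 mM external K⁺. Voltage ramps -20 to -120 mV before and during 10 μM compound. The compound-sensitive current was obtained by subtraction, and its reversal potential was read where it could be resolved (4 cells).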

The nature of data set [5]: Drug uptake in BALB/c mouse plasma at 5 mg/kg, ip administered as single dose by LC-MS/MS analysis. Format: ADME, organism-based. The following applies: in vivo. In short, it runs like this:
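BALB/c mice (n = 6) given a single 5 mg/kg i.p. dose as a 0.5 mg/ml solution in 5% DMSO/5% Tween 80/90% saline. Plasma sampled at 0.083–8 h. Concentrations measured by LC-MS/MS against spiked standard curves; AUC, Tmax, Cmax and T1/2 calculated by non-compartmental analysis of mean concentrations.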

The target of data set [6] is T3, Potassium channel subfamily K member 2 (Homo sapiens) (UniProt O95069).
T3 sequence (whole entry): T1 sequence (whole entry) with A160F
Briefly: Activation of recombinant human TREK1 expressed in HEK293T cells assessed as increase in K+ current amplitude measured after compound washout by whole cell voltage clamp electrophysiological analysis. It counts as cell-based. In short, it runs like this: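 HEK-293T cells expressing human TREK-1, whole-cell clamp. Current recorded during extracellular compound application and again after washout.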

The target of data set [7] is T3, Potassium channel subfamily K member 2 (Homo sapiens). Briefly: Activation of recombinant human TREK1 expressed in HEK293T cells assessed as increase in probability of open channel by outside-out patch electrophysiological analysis. It counts as cell-based. In short, it runs like this: (§2)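 Outside-out patches from HEK-293T cells transfected with human TREK-1 (pEGFP-N1). Pipettes 7–15 MΩ. Open probability measured at -60 and +60 mV. Conductance taken as first open-state current amplitude divided by voltage at ±60 mV.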

Data set [8] has as its system Mus musculus. Briefly: Analgesic activity in mouse model of spared nerve injury assessed as reduction in number of hind paw lifting at 5 mg/kg, ip incubated for 30 mins measured within 5 mins by spontaneous pain test. It counts as functional, organism-based. In short, it runs like this: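 SNI mice, day 7, acclimated 3 days on a wire-mesh floor. Compound 5 mg/kg i.p. Starting 30 min after injection, mice were videotaped for 5 min and left hindpaw flinches counted blind; n = 7.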

Data set [9] addresses T3, Potassium channel subfamily K member 2 (Homo sapiens). Put plainly: Activation of recombinant human TREK1 expressed in HEK293T cells assessed as change in single channel conductance by outside-out patch electrophysiological analysis. Format: cell-based. In short, it runs like this:
as §2

Structures are written as SMILES. Substitutions are numbered along the chain they refer to. Activity calls are given as the source filed them. The rule behind the calls is not given here.

Chain of Potassium channel subfamily K member 3 (Homo sapiens) (O14649 whole entry, looked up): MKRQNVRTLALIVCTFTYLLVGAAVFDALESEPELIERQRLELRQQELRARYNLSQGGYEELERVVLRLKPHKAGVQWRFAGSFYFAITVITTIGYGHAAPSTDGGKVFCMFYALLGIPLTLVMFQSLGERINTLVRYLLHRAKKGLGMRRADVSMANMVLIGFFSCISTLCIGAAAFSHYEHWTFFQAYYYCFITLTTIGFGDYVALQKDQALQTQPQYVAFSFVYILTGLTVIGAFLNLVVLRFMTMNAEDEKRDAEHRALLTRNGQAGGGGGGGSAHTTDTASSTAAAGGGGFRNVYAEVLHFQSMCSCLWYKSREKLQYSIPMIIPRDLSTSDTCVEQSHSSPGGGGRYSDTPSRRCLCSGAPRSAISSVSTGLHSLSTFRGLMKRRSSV

Consider `Cc1ccc2nc(-c3ccc(NC(=O)[C@@H]4CC[C@H](C(=O)O)C4)cc3)sc2c1`, for which the outcome in data set [1], in [6] and in data set [9] was inactive. Besides, the outcome in [2], in data set [3], in data set [7] and in data set [8] was Active. Moreover, the Activity in [4] was -75 mV. For the same molecule, the Drug uptake entry in data set [5] was “Active”.
